This is an account of results in article PMC4869831 (Nature structural & molecular biology, 2011).

Structures are written as SMILES.

One assay concerns the target ATR (Mus musculus, UniProt Q9JKK8). Format: cell-based. Conditions: increasing doses of caffeine. In short, it runs like this: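 3T3 TopBP1-ER mouse cells (15000/well) were plated the day before on gelatine-coated wells. Graded caffeine doses were added for 15 min at 37 °C, then 4-OHT for 60 min at 37 °C. Cells were paraformaldehyde-fixed and stained for γH2AX by immunofluorescence. Automated 10x imaging gave mean γH2AX per DAPI-masked nucleus from ≥300 cells/well. Values were normalized to no-4-OHT (min) and 4-OHT-only (max) controls. Error bars s.d.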

The next assay deals with IGF-IR. The conditions noted are these: equally potent on both kinases in vitro; cited from earlier work.

Sequence of ATR (Q9JKK8 whole entry): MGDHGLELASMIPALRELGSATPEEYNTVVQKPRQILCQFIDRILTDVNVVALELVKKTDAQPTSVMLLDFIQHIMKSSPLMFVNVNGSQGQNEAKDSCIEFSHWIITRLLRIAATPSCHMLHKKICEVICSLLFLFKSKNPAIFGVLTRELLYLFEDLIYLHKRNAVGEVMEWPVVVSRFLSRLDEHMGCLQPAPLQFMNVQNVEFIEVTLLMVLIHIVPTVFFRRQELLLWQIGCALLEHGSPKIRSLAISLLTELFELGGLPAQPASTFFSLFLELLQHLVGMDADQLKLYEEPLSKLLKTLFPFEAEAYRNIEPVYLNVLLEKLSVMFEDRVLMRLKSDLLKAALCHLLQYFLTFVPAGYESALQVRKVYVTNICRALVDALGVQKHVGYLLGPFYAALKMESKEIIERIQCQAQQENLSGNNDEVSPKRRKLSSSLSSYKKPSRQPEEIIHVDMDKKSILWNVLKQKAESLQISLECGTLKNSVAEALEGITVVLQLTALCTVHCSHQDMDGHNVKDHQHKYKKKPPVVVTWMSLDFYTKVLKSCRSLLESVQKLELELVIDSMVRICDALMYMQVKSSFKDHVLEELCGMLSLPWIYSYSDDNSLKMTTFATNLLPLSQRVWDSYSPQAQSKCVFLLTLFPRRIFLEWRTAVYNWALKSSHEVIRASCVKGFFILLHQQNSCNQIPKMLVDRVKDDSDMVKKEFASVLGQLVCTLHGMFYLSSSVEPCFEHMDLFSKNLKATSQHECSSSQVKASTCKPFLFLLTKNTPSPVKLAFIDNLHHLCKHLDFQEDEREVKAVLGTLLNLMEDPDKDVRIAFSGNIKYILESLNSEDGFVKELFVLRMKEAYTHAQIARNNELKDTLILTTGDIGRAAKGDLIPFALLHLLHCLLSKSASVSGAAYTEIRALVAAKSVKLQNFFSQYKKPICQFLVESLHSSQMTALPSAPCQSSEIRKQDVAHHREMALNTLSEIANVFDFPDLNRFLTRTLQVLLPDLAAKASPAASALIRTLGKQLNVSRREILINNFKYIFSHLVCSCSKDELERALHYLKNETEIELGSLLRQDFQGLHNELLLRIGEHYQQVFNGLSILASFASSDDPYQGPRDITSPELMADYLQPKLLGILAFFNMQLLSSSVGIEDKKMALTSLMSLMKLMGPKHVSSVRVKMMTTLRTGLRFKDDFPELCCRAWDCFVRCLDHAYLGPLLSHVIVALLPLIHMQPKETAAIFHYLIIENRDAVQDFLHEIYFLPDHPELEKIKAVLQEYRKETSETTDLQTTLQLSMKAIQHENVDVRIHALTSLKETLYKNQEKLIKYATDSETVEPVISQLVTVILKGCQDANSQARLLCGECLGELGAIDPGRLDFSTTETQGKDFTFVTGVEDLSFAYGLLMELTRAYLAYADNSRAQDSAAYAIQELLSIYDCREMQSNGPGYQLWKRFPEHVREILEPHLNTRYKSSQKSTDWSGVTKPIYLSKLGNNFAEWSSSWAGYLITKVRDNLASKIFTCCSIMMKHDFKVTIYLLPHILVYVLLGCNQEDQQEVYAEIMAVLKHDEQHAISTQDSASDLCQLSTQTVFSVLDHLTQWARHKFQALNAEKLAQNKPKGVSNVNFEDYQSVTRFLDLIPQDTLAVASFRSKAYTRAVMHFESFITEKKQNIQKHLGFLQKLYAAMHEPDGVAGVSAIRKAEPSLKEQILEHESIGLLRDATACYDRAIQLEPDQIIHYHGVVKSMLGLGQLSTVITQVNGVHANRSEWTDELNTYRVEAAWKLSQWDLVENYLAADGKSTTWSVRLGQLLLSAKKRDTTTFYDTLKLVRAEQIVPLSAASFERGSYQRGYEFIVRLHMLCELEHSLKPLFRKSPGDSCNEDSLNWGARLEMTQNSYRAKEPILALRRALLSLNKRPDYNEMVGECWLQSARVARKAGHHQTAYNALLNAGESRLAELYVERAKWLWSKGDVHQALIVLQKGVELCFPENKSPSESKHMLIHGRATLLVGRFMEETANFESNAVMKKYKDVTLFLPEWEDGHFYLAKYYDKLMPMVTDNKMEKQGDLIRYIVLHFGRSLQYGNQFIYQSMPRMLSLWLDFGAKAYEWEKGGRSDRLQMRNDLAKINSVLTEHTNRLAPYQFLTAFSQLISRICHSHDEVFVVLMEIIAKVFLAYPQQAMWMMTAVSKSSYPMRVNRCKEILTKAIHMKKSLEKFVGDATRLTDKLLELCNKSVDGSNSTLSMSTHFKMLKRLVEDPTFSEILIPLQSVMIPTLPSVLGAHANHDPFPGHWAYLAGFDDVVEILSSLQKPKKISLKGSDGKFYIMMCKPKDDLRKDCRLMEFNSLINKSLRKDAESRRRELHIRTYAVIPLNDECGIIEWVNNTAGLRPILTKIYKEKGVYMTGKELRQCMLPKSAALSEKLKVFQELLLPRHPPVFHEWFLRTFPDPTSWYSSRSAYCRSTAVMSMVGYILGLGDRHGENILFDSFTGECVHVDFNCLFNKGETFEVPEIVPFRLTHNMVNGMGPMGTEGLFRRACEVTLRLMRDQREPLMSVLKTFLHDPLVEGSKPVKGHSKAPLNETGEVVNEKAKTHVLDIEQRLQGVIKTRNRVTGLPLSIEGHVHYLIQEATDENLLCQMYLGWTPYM

For the compound `Cn1c(=O)c2c(ncn2C)n(C)c1=O` [Caffeine], the “nuclear γH2AX signal induced by 4-OHT” value on ATR is recorded as “stepwise decrease in the γH2AX signal”.
On to `Nc1ncnc2c1c(-c1cccc(OCc3ccccc3)c1)cn2[C@H]1C[C@@H](CN2CCC2)C1` [NVP-AEW541], for which the “selectivity against IGF-IR vs InsR in cellulo” value with IGF-IR is 26 fold.
